# Assay results pooled from the literature.
# Protocols differ between the studies behind these lines.
# KCNH2: Voltage-gated inwardly rectifying potassium channel KCNH2 (KCNH2, Homo sapiens, UniProt Q12809)
# UGT2B7: UDP-glucuronosyltransferase 2B7 (UGT2B7, Homo sapiens, UniProt P16662)
SMILES,target,assay,system,setting,quantity,value
O=c1c2ccccc2c(Cc2ccc(Cl)cc2)nn1C1CCCNCC1 (centres unmarked),KCNH2,"ion current, inhibitor, patch clamp",HEK293,10 µM,inhibition,97%
C=C1CC[C@@H]2[C@](C)(CO)[C@H](O)CC[C@@]2(C)[C@@H]1CCC1=CCOC1=O,UGT2B7,"enzyme activity, inhibitor",,"100 µM, pH 7.4",inhibition,95%
CON=C(N)c1ccc(-c2ccc(-c3ccc(C(N)=NOC)cc3)o2)cc1,"Cytochrome P450 4F2 (Homo sapiens, UniProt P78329)","enzyme activity, substrate",,,Km,0.7 µM
CNC(=O)[C@@]12C[C@@H]1[C@@H](n1cnc3c(NCCc4ccc(O)c(OC)c4)nc(C#Cc4ccco4)nc31)[C@H](O)[C@@H]2O,KCNH2,"ion current, inhibitor",,10 µM,inhibition,> 50%
CN(CCC(=O)O)C(=O)c1ccc2c(c1)CC[C@@H]1[C@@H]2CC[C@]2(C)C(c3cncc(F)c3)=CC[C@@H]12,UGT2B7,"enzyme activity, inhibitor",,,IC50,> 30 µM
CC(C)=CCCC(C)c1ccc(C)cc1 (centres unmarked),UGT2B7,"enzyme activity, inhibitor",,,IC50,> 200 µM
C=C1CCC2C(C)(CO)C(=O)CCC2(C)C1CCC1=CCOC1=O (centres unmarked),UGT2B7,"enzyme activity, inhibitor",,,Ki,4.2 µM
C[C@@H](Cn1ccc(-c2ccc(C#N)c(Cl)c2)n1)NC(=O)c1cc([C@@H](C)O)[nH]n1,UGT2B7,"enzyme activity, inhibitor","human, liver microsomes",,IC50,> 100 µM
C=C1CC[C@@H]2[C@](C)(CO[C@@H]3O[C@H](CO)[C@@H](O)[C@H](O)[C@H]3O)CCC[C@@]2(C)[C@@H]1CCC1=CCOC1=O,UGT2B7,"enzyme activity, inhibitor",,"100 µM, pH 7.4",inhibition,42%
O=C(Nc1cccc(C(F)(F)F)c1)N1CCN(c2cccc(C(F)(F)F)c2)CC1,KCNH2,"ion current, inhibitor, patch clamp",HEK293,10 µM,inhibition,85%
CC(=O)c1cc(C(=O)N[C@@H](C)Cn2ccc(-c3ccc(C#N)c(Cl)c3)n2)[nH]n1,UGT2B7,"enzyme activity, inhibitor","human, liver microsomes",,IC50,> 50 µM
